Source: ChEMBL document CHEMBL4270526, “A novel NAE/UAE dual inhibitor LP0040 blocks neddylation and ubiquitination leading to growth inhibition and apoptosis of cancer cells” (Eur J Med Chem, 2018)
The source made the active and inactive calls. The rule behind the calls is not given here.

Legend:
[1] = test system: AGS; assay: Induction of apoptosis in human AGS cells assessed as late apoptotic cells at 10 uM after 36 hrs by Annexin-V-FITC/propidium iodide staining based flow cytometry (reference value: 1.71%); assay type: functional
[2] = molecular target: T1, NEDD8 activating enzyme (Homo sapiens) (UniProt Q8TBC4+Q13564); assay: Inhibition of NAE-mediated CRL neddylation in human AGS cells assessed as increase in CDT1 level up to 10 uM after 24 hrs by Western blot analysis; assay type: cell-based
Summary of the method: (§1)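 AGS cells given 2, 4, 6, 8 or 10 μM compound or 0.1% DMSO for 24 h, washed in ice-cold PBS and lysed in RIPA on ice. Equal protein loads run by SDS-PAGE: non-reducing for NEDD8/SUMO/Ub conjugates, reducing for p27, NRF2, CDT1 and cleaved caspase-3. Blotted to PVDF with primary antibody overnight at 4 °C and HRP secondary, ECL detection, densitometry. Three repeats.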

[3] = Selectivity index, ratio of IC50 for HEK293T cells to IC50 for human AGS cells; assay type: toxicity; details: HEK293T cells versus AGS cells, read-out: Ratio IC50
[4] = molecular target: cAMP-dependent protein kinase catalytic subunit alpha (Homo sapiens) (UniProt P17612); assay: Inhibition of PKAalpha (unknown origin) at 30 uM relative to control
[5] = test system: AGS; assay: Induction of apoptosis in human AGS cells assessed as late apoptotic cells at 6 uM after 36 hrs by Annexin-V-FITC/propidium iodide staining based flow cytometry (reference value: 1.71%); assay type: functional
[6] = test system: AGS; assay: Induction of apoptosis in human AGS cells assessed as late apoptotic cells at 8 uM after 36 hrs by Annexin-V-FITC/propidium iodide staining based flow cytometry (reference value: 1.71%); assay type: functional
[7] = molecular target: Epidermal growth factor receptor (Homo sapiens) (UniProt P00533); assay: Inhibition of EGFR (unknown origin) at 30 uM relative to control
Epidermal growth factor receptor (Homo sapiens), sequence (P00533 whole entry): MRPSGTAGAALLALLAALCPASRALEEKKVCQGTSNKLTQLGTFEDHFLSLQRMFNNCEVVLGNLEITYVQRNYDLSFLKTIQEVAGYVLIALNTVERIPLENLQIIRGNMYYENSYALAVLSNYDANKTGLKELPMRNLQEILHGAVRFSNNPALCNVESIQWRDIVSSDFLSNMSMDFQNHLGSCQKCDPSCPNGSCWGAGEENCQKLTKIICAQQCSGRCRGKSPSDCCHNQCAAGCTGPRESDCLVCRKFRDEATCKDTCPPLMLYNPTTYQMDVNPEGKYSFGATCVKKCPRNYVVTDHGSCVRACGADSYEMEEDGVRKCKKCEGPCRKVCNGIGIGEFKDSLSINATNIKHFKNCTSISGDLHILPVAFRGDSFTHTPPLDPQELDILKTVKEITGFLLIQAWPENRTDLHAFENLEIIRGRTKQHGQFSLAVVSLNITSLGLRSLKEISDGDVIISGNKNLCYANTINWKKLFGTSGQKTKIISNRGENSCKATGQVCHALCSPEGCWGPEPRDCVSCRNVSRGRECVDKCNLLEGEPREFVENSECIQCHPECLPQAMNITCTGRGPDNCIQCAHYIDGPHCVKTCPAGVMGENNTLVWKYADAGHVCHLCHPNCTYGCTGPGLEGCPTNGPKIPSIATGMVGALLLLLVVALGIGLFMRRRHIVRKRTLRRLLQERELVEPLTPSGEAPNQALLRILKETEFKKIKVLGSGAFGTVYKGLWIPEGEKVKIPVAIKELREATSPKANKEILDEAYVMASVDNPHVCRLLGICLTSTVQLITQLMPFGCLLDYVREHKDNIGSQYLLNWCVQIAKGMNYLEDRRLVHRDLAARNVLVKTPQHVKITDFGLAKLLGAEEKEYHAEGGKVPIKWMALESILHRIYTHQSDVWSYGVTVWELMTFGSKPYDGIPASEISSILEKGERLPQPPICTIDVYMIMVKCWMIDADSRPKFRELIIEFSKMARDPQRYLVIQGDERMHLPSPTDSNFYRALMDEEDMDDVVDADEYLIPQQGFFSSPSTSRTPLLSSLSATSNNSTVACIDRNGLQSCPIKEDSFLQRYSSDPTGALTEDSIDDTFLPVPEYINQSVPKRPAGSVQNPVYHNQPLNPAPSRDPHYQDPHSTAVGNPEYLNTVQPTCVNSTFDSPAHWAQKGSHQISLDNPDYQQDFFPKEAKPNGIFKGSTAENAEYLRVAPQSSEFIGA

[8] = test system: AGS; assay: Synergistic antiproliferative activity against human AGS cells assessed as combination index constant at 1.5 uM after 48 hrs in presence of 7.5 nM BTZ by CCK8 assay; assay type: functional
Summary of the method: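 AGS cells at 6×10^3/well attached for 12 h, then exposed for 48 h to compound, bortezomib, or both at set concentrations. CCK-8 added for 4 h, then OD read at 450 nm. Inhibition rates E used for q = E(combo)/(E1+E2−E1×E2). Triplicate experiments.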

[9] = Antiproliferative activity against HEK293T cells after 48 hrs by CCK8 assay; assay type: cell-based, HEK-293T; details: human, read-out: LC50
[10] = molecular target: T1, NEDD8 activating enzyme (Homo sapiens); assay: Inhibition of NAE in human AGS cells assessed as reduction in Ubc12-NEDD8 conjugation level after 24 hrs by Western blot analysis; assay type: cell-based; summary of the method: as §1

In the case of `O=c1cc(-c2ccc(-c3ccccc3)cc2)c2ccc(N3CCC(NCCc4ccccc4)CC3)cc2o1`, the Activity [1] is reported as 44.73%, the inhibition [2] is reported as “Active” and the selectivity ratio [3] is reported as 14 to 18. It also gave an inhibition [4] of 5.17%, an Activity [5] of 35.77% and an Activity [6] of 35.01%. It also gave an inhibition [7] of 2.77%, a CI [8] of 1.05 and a CC50 at 48 h [9] of 12.9 µM. For the same compound, the inhibition [10] was “Dose-dependent effect”.
